From ChEMBL document CHEMBL2169740 (J Med Chem, 2012)

Legend:
[1] = Cmax in CD1 mouse at 200 mg/kg, po administered as single dose; assay type: ADME, organism-based; set-up: dose 200 mg/kg, route oral; settings: in vivo
In short: (§1)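 Female CD1 mice given one oral gavage dose (30, 50 or 200 mg/kg), n=3 per test article. Blood drawn from three mice at 15, 30, 60 min and 2, 4, 6, 8, 10, 24 h after dosing. Plasma concentration measured by LCMS over 24 h.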

Liver microsomes = test: Intrinsic clearance in human liver microsomes after 0.5 to 4 hrs by UPLC-MS analysis; assay type: ADME, Microsome
In short: (§2)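 Pooled liver microsomes (female CD-1 mouse or mixed-gender human) at 0.5 mg/mL in 0.1 M potassium phosphate pH 7.4 with EDTA, with NADPH-regenerating solutions A+B; 37 °C with shaking; quenched at 0, 0.5, 1, 2, 4 h with cold methanol containing 10 μM warfarin internal standard. UPLC-MS (SIR); k from log peak-area-ratio slope, t1/2 = 0.693/k, CLint normalised to microsomal protein; triplicate.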

[2] = Cmax in CD1 mouse at 30 mg/kg, po administered as single dose; assay type: ADME, organism-based; set-up: dose 30 mg/kg, route oral; settings: in vivo; in short: as §1
[3] = AUC in CD1 mouse at 30 mg/kg, po administered as single dose; assay type: ADME, organism-based; set-up: dose 30 mg/kg, route oral; settings: plasma; in short: as §1
[4] = AUC in CD1 mouse at 200 mg/kg, po administered as single dose; assay type: ADME, organism-based; set-up: dose 200 mg/kg, route oral; settings: plasma; in short: as §1
Liver = test: Intrinsic clearance in CD1 mouse liver microsomes after 0.5 to 4 hrs by UPLC-MS analysis; assay type: ADME, Microsome; in short: as §2
[5] = Permeability of the compound at pH 7.4 by PAMPA; assay type: ADME
[6] = Permeability of the compound at pH 4.0 by PAMPA; assay type: ADME
In short: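 PAMPA: compound diluted in system buffer at pH 7.4 or 4 as donor; membrane coated with GIT lipid; acceptor buffer; stirred 30 min with 40 μm aqueous boundary layer. UV spectra (250–500 nm) of reference, donor and acceptor; permeability coefficient from spectral AUCs; triplicate.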

[7] = Cmax in CD1 mouse at 50 mg/kg, po administered as single dose; assay type: ADME, organism-based; set-up: dose 50 mg/kg, route oral; settings: in vivo; in short: as §1
[8] = AUC (infinity) in CD1 mouse at 50 mg/kg, po administered as single dose; assay type: ADME, organism-based; set-up: time infinity, dose 50 mg/kg, route oral; settings: plasma; in short: as §1

Row | SMILES | Cmax [1] [nM] | Intrinsic clearance (CLint) (Liver microsomes) [µL/min/mg] | Cmax [2] [nM] | AUC(0-inf) [3] [µM·h] | AUC(0-inf) [4] [µM·h] | Intrinsic clearance (CLint) (Liver) [µL/min/mg] | permeability [5] [×10⁻⁶ cm/s] | permeability [6] [×10⁻⁶ cm/s] | Cmax [7] [nM] | AUC(0-inf) [8] [µM·h]
1 | CCOC(=O)c1c(-c2cccc(OC)c2)[nH]c2cc(OC)ccc2c1=O | 5800 | 5.7 | 8000 | 8 | 7.8 | 7.9 |  |  |  | 
2 | CCOC(=O)c1c(-c2cccc(Cl)c2)[nH]c2cc(OC)ccc2c1=O |  | 3.4 |  |  |  | 16 |  |  |  | 
3 | COc1cc2[nH]c(-c3cccc(Oc4ccccc4)c3)c(C(=O)OCCCN3CCOCC3)c(=O)c2cc1F |  | 11 |  |  |  | 24 | 880 | 30 |  | 
4 | COc1cc2[nH]c(-c3cccc(Oc4ccccc4)c3)c(C(=O)OCCO)c(=O)c2cc1F |  | 4.8 |  |  |  | 11 | 620 |  |  | 
5 | CCOC(=O)c1c(-c2cccc(Oc3ccccc3)c2)[nH]c2cc(OC)c(F)cc2c1=O |  |  |  |  |  | 16 | 560 |  |  | 
6 | CCOC(=O)c1c(-c2cccc(Cl)c2)[nH]c2cc(OC)c(F)cc2c1=O | 66000 | 0.5 |  |  | 280 | 4 | 410 |  | 38000 | 130
7 | CCOC(=O)c1c(-c2cccc(Br)c2)[nH]c2cc(OC)c(F)cc2c1=O | 39000 | 1.2 |  |  | 160 | 2.7 | 670 |  | 31000 | 71
8 | CCOC(=O)c1c(-c2cc(F)cc(OC)c2)[nH]c2cc(OC)c(F)cc2c1=O | 1600 | 56 |  |  | 19 | 6.7 | 230 |  | 710 | 9.3
9 | CCOC(=O)c1c(-c2cccc(-c3ccccc3)c2)[nH]c2cc(OC)ccc2c1=O | 430 | 5 | 230 | 1.7 | 4.3 | 5.7 | 2900 |  |  | 
10 | CCOC(=O)c1c(-c2cccc(OCC)c2)[nH]c2cc(OC)ccc2c1=O | 2400 | 5.7 | 1900 | 5.1 | 10 | 12 | 260 |  |  | 
11 | CCCOc1cccc(-c2[nH]c3cc(OC)ccc3c(=O)c2C(=O)OCC)c1 | 1800 | 12 | 300 | 1.6 | 7.7 | 39 | 340 |  |  | 
12 | CCOC(=O)c1c(-c2cccc(Oc3ccccc3)c2)[nH]c2cc(OC)ccc2c1=O | 400 |  | 60 | 0.15 | 1 | 35 | 750 |  |  | 
13 | CCOC(=O)c1c(-c2ccc3c(c2)OCO3)[nH]c2cc(OC)ccc2c1=O | 5000 | 12 | 1500 | 6.1 | 65 | 12 |  |  |  | 
